Activity calls are given as the source filed them. The rule behind the calls is not given here.
How the values were obtained:
[1] = Cytotoxicity against human A375 cells assessed as cell viability at 1 uM measured after 48 hrs by MTT assay relative to control; assay type: cell-based, A-375; conditions: read-out: Activity
In short: (§1)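 A375 cells, unstimulated or stimulated with recombinant human IFN-γ, were left untreated or treated with 1 µM compound for 48 h. L-Kyn was measured by HPLC and cell viability was assessed.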

[2] = molecular target: T1, Indoleamine 2,3-dioxygenase 1 (Homo sapiens, UniProt P14902); assay: Inhibition of IDO1 in IFNgamma-stimulated human A375 cells assessed as reduction in L-Kyn level at 1 uM measured after 48 hrs by HPLC analysis relative to control; in short: as §1
Target sequence in this assay (P14902 whole entry, looked up): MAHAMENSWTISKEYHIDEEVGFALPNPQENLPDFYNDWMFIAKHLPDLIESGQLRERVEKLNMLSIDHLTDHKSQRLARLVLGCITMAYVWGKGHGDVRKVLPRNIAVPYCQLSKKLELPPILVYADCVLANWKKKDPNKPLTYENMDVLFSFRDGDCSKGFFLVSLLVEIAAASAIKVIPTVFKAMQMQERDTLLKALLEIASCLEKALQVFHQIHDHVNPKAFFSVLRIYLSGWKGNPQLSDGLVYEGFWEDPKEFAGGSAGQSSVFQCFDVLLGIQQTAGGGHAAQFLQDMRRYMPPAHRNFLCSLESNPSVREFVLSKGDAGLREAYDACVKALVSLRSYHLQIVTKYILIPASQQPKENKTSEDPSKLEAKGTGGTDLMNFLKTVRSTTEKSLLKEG

[3] = Metabolic stability in CD-1 mouse liver microsomes assessed as parent compound remaining at 50 uM measured after 1 hr in presence of NADPH by UV-LC/MS analysis
Mus musculus [4] = assay: In vivo inhibition of IDO1 in BALB/c mouse assessed as reduction in L-kyn level at 10 mg/kg, iv measured up to 30 mins by LC-HRMS analysis; assay type: functional, organism-based
In short: (§2)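 After a single 10 mg/kg i.v. dose in mice, plasma L-Kyn was measured at 0, 2, 5, 15 and 30 min and at 8 h post-injection, and compared with basal level.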

[5] = molecular target: T1, Indoleamine 2,3-dioxygenase 1; assay: Inhibition of IDO1 in IFNgamma-stimulated human A375 cells assessed as reduction in L-Kyn level at 10 uM measured after 48 hrs by HPLC analysis relative to control
In short: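 Screen in melanoma A375 cells, which express IDO1 when treated with recombinant human IFN-γ. Cells were left untreated or given 10 µM compound for 48 h. L-Kyn was then measured. Cell viability was also checked.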
Target sequence in this assay (P14902 whole entry, looked up): as above

[6] = molecular target: T1, Indoleamine 2,3-dioxygenase 1; assay: Inhibition of IDO1 in IFNgamma-stimulated human HeLa cells assessed as reduction in L-Kyn level measured after 48 hrs by HPLC analysis; assay type: cell-based
Target sequence in this assay (P14902 whole entry): as the sequence (P14902 whole entry, looked up) above

[7] = molecular target: T1, Indoleamine 2,3-dioxygenase 1; assay: Inhibition of IDO1 in IFNgamma-stimulated human DAN-G cells assessed as reduction in L-Kyn level measured after 48 hrs by HPLC analysis; assay type: cell-based
Target sequence in this assay (P14902 whole entry): as the sequence (P14902 whole entry, looked up) above

[8] = molecular target: T1, Indoleamine 2,3-dioxygenase 1; assay: Selectivity ratio of IC50 for IDO1 in IFNgamma-stimulated human DAN-G cells to IC50 for IDO1 in IFNgamma-stimulated human MCF7 cells
Target sequence in this assay (P14902 whole entry, looked up): as above

[9] = molecular target: Indoleamine 2,3-dioxygenase 1 (Mus musculus, UniProt P28776); assay: Inhibition of mouse IDO1 transfected in P815 cells assessed as reduction in L-Kyn level measured after 16 hrs by HPLC analysis; assay type: cell-based
In short: (§3)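 P815 mastocytoma cells stably expressing mouse IDO1 (P1.IDO1) or TDO (P1.TDO) were treated with serial dilutions for 16 h. L-Kyn secreted into the culture supernatant was quantified by HPLC, and an IC50 was determined in each line.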

[10] = molecular target: T1, Indoleamine 2,3-dioxygenase 1; assay: Inhibition of IDO1 in IFNgamma-stimulated human HepG2 cells assessed as reduction in L-Kyn level measured after 48 hrs by HPLC analysis; assay type: cell-based
Target sequence in this assay (P14902 whole entry): as the sequence (P14902 whole entry, looked up) above

[11] = molecular target: T1, Indoleamine 2,3-dioxygenase 1; assay: Selectivity ratio of IC50 for IDO1 in IFNgamma-stimulated human DAN-G cells to IC50 for IDO1 in IFNgamma-stimulated human LXF-289 cells
Target sequence in this assay (P14902 whole entry, looked up): as above

Monocyte [12] = assay: Cytotoxicity against human monocytes assessed as reduction in cell viability at 30 uM measured after 24 hrs by Annexin-V APC/7-AAD staining based flow cytometric analysis
In short: (§4)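 Monocytes from healthy donors (n=3) and from PDAC patients (n=3) were treated for 24 h, with DMSO as control. Viability was normalized to untreated cells. Healthy-donor cells received a range of concentrations; PDAC cells received 30 µM.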

[13] = molecular target: T1, Indoleamine 2,3-dioxygenase 1; assay: Inhibition of IDO1 in IFNgamma-stimulated human LXF-289 cells assessed as reduction in L-Kyn level measured after 48 hrs by HPLC analysis
Target sequence in this assay (P14902 whole entry): as the sequence (P14902 whole entry, looked up) above

Monocyte [14] = assay: Cytotoxicity against PDAC patient derived monocytes assessed as reduction in cell viability at 30 uM measured after 24 hrs by Annexin-V APC/7-AAD staining based flow cytometric analysis; conditions: human; in short: as §4
[15] = Metabolic stability in CD-1 mouse liver microsomes assessed as parent compound remaining at 50 uM measured after 1 hr in presence of NADPH generating system by UV-LC/MS analysis; assay type: ADME, Microsome; conditions: read-out: Stability
In short: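 Mouse liver microsomes activated with NADPH. Residual parent compound was measured after 1 h incubation.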

[16] = molecular target: T1, Indoleamine 2,3-dioxygenase 1; assay: Selectivity ratio of IC50 for IDO1 in IFNgamma-stimulated human DAN-G cells to IC50 for IDO1 in IFNgamma-stimulated human HepG2 cells
Target sequence in this assay (P14902 whole entry, looked up): as above

Monocyte [17] = assay: Effect on anti-CD3/anti-CD28-stimulated CD3+T cell proliferation in PDAC patient derived non-suppressive monocytes co-cultured with human PBMC at 30 uM preincubated for 4 days followed by co-culturing of monocytes and measured after 24 hrs by flow cytometric analysis; assay type: cell-based
In short: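 PDAC patient monocytes (suppressive or non-suppressive) were pre-treated with 30 µM compound or DMSO, then co-cultured for 4 days with Cell Trace-labelled activated CD3+ T cells. T-cell proliferation was read from proliferation peaks and normalized to activated T cells cultured without myeloid cells. Data are mean ± SEM; Mann-Whitney test.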

[18] = Inhibition of CYP450 in rat liver microsomes assessed as reduction in aminopyrine N-demethylase activity preincubated for 3 mins followed by NADPH addition and measured after 15 mins by iodometric titration method; assay type: ADME
In short: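 CYP inhibition read by aminopyrine N-demethylase activity, with IC50 determined from concentration–response curves. Ketoconazole (CYP3A inhibitor) served as reference.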

[19] = Drug metabolism in CD-1 mouse liver microsomes assessed as oxidative N-dealkylation at 50 uM measured after 1 hr by LC-HRMS analysis; assay type: ADME, Microsome
[20] = molecular target: T1, Indoleamine 2,3-dioxygenase 1; assay: Inhibition of IDO1 in PDAC patient derived suppressive monocytes co-cultured with human PBMC assessed as reduction in anti-CD3/anti-CD28-stimulated CD3+T cell proliferation at 30 uM preincubated for 4 days followed by co-culturing of monocytes and measured after 24 hrs by flow cytometric analysis
Target sequence in this assay (P14902 whole entry, looked up): as above

[21] = molecular target: T1, Indoleamine 2,3-dioxygenase 1; assay: Selectivity ratio of IC50 for IDO1 in IFNgamma-stimulated human DAN-G cells to IC50 for IDO1 in IFNgamma-stimulated human HeLa cells
[22] = Drug metabolism in CD-1 mouse liver microsomes assessed as benzimidazole oxidation at 50 uM measured after 1 hr by LC-HRMS analysis; assay type: ADME, Microsome
[23] = molecular target: T1, Indoleamine 2,3-dioxygenase 1; assay: Selectivity ratio of IC50 for IDO1 in IFNgamma-stimulated human DAN-G cells to IC50 for IDO1 in IFNgamma-stimulated human A375 cells
[24] = molecular target: Tryptophan 2,3-dioxygenase (Mus musculus, UniProt P48776); assay: Inhibition of mouse TDO transfected in P815 cells assessed as reduction in L-Kyn level measured after 16 hrs by HPLC analysis; assay type: cell-based; in short: as §3
[25] = molecular target: T1, Indoleamine 2,3-dioxygenase 1; assay: Inhibition of IDO1 in IFNgamma-stimulated human MCF7 cells assessed as reduction in L-Kyn level measured after 48 hrs by HPLC analysis; assay type: cell-based
Target sequence in this assay (P14902 whole entry): as the sequence (P14902 whole entry, looked up) above

Mus musculus [26] = assay: In vivo inhibition of IDO1 in BALB/c mouse assessed as reduction in L-kyn level at 10 mg/kg, iv measured after 8 hrs by LC-HRMS analysis; assay type: functional, organism-based; in short: as §2
[27] = molecular target: T1, Indoleamine 2,3-dioxygenase 1; assay: Binding affinity to NT650-NHS fluorophore-labeled recombinant human N-terminal His-tagged IDO1 expressed in Escherichia coli measured after 10 mins by microscale thermophoresis assay
Target sequence in this assay (P14902 whole entry): as the sequence (P14902 whole entry, looked up) above

[28] = molecular target: T1, Indoleamine 2,3-dioxygenase 1; assay: Inhibition of IDO1 in IFNgamma-stimulated human A375 cells assessed as reduction in L-Kyn level measured after 48 hrs by HPLC analysis
[29] = Inhibition of CYP3A in rat liver microsomes assessed as reduction in aminopyrine N-demethylase activity preincubated for 3 mins followed by NADPH addition and measured after 15 mins by iodometric titration method; assay type: ADME
In short: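 IC50 derived by fitting concentration–response curves for inhibition of aminopyrine N-demethylase activity, with ketoconazole run as the reference CYP3A inhibitor.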

Tryptophan 2,3-dioxygenase, sequence (P48776 whole entry): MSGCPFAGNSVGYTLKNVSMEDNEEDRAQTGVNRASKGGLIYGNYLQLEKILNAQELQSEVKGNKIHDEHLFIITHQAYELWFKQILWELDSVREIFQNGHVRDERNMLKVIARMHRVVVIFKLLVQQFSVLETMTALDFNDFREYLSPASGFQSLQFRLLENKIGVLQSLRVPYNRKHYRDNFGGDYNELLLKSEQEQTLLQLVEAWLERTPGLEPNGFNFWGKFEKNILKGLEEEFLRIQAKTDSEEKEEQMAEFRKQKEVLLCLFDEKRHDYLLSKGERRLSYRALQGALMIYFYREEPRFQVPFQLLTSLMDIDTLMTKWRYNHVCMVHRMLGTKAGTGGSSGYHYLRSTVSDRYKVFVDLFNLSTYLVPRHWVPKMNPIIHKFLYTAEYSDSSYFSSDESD
Indoleamine 2,3-dioxygenase 1 (Mus musculus, UniProt P28776), sequence (P28776 whole entry): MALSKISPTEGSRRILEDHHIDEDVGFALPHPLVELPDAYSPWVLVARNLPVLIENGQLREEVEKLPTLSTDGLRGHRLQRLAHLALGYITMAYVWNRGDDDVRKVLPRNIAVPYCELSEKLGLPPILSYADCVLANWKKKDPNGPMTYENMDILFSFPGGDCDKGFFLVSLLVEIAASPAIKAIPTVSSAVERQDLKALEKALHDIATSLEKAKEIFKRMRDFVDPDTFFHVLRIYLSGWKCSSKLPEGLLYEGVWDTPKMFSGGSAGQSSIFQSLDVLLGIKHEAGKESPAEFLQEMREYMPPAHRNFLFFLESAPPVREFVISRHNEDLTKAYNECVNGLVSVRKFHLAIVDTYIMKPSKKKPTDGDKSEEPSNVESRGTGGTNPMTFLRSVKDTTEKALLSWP

Cc1cc(C(=O)NCc2cccc(Cn3cnc4ccccc43)c2)ccc1C#N
viability at 48 h, 1 µM [1]: 94% | inhibition [2]: 44%

O=C(NCc1cccc(Cn2cnc3ccccc32)c1)c1cc(Br)c[nH]1
viability at 48 h, 1 µM [1]: 85 to 100% | remaining at 1 h, 50 µM [3]: 32% | inhibition (Mus musculus [4]): Active | inhibition [5]: > 30% | IC50 [6]: 64 nM | IC50 [7]: 605 nM | Ratio IC50 [8]: > 1 | IC50 [9]: 12.7 nM | IC50 [10]: 43 nM | Ratio IC50 [11]: > 1 | Activity (Monocyte [12]): Non-Toxic | IC50 [13]: 14 nM | Activity (Monocyte [14]): Non-Toxic | inhibition [2]: 96% | remaining at 1 h, 50 µM [15]: 32% | Ratio IC50 [16]: > 1 | Activity (Monocyte [17]): Non-Toxic | IC50 [18]: 67700 nM | Drug metabolism [19]: Metabolite_Detected | inhibition [20]: Active | Ratio IC50 [21]: > 1 | Drug metabolism [22]: Metabolite_Detected | Ratio IC50 [23]: > 1 | IC50 [24]: 5460 nM | IC50 [25]: 21 nM | inhibition (Mus musculus [26]): inactive | Kd [27]: 550 nM

O=C(NCc1cccc(Cn2cnc3ccccc32)c1)c1cc2ccccc2s1
viability at 48 h, 1 µM [1]: 88% | inhibition [2]: 77%

O=C(NCc1cccc(Cn2cnc3ccccc32)c1)c1ccccc1
viability at 48 h, 1 µM [1]: 98% | inhibition [2]: 32%

N#Cc1ccc(C(=O)NCc2cccc(Cn3cnc4ccccc43)c2)cc1
viability at 48 h, 1 µM [1]: 100% | remaining at 1 h, 50 µM [3]: 59% | IC50 [7]: 1940 nM | IC50 [9]: 112 nM | inhibition [2]: 88% | IC50 [28]: 90 nM | remaining at 1 h, 50 µM [15]: 59% | inhibition (INH) ([18]; rat, microsomes, 0.25 h): Not Active | Drug metabolism [19]: Metabolite_Detected | Drug metabolism [22]: Metabolite_Detected | IC50 [24]: 32300 nM | IC50 [25]: 110 nM

CC(=O)NCC(=O)NCc1cccc(Cn2cnc3ccccc32)c1
viability at 48 h, 1 µM [1]: 100% | inhibition [2]: 0%

NS(=O)(=O)NCCNc1nonc1C(=NO)Nc1ccc(F)c(Br)c1 [EPACADOSTAT]
viability at 48 h, 1 µM [1]: 97% | Activity (Monocyte [12]): Non-Toxic | Activity (Monocyte [14]): Non-Toxic

N#Cc1ccc(C(=O)NCc2cccc(Cn3cnc4ccccc43)c2)cc1F
viability at 48 h, 1 µM [1]: 100% | inhibition [2]: 32%

O=C(CNC(=O)c1ccccc1)NCc1cccc(Cn2cnc3ccccc32)c1
viability at 48 h, 1 µM [1]: 99% | inhibition [2]: 13%

CC(=O)N1CCN(c2ccc(OCC3COC(Cn4ccnc4)(c4ccc(Cl)cc4Cl)O3)cc2)CC1 (stereo unspecified) [KETOCONAZOLE]
IC50 [29]: 6400 nM

O=C(OCc1cccc(Cn2cnc3ccccc32)c1)c1cc(Br)c[nH]1
viability at 48 h, 1 µM [1]: 100% | inhibition [2]: 0%

N#Cc1ccc(C(=O)NCc2cccc(Cn3cnc4ccccc43)c2)c(F)c1
viability at 48 h, 1 µM [1]: 99% | inhibition [2]: 37%

O=C(NCc1cccc(Cn2cnc3ccccc32)c1)c1ccc(F)cc1
viability at 48 h, 1 µM [1]: 89% | inhibition [2]: 88% | IC50 [28]: 961 nM

O=C(NCc1cccc(Cn2cnc3ccccc32)c1)c1ccc(Cl)cc1
viability at 48 h, 1 µM [1]: 96% | inhibition [2]: 99% | IC50 [28]: 477 nM

COc1ccc2[nH]c(C(=O)NCc3cccc(Cn4cnc5ccccc54)c3)cc2c1
viability at 48 h, 1 µM [1]: 55%
